Data: ChEMBL document CHEMBL2434878, “Synthesis and antimycobacterial activity of analogues of the bioactive natural products sampangine and cleistopholine” (Eur J Med Chem, 2013)
pIC50: −log10 of the molar value. ≈ marks a conversion by molar mass, not a printed value.

How the values were obtained:
[1] = test system: Mycobacterium intracellulare; experiment: Antimicrobial activity against Mycobacterium intracellulare; format: functional
[2] = Therapeutic index, ratio of IC50 for human HepG2/C3A cells to GI50 for Mycobacterium tuberculosis H37Rv ATCC 27294; format: cell-based; conditions: read-out: TI
In short: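 TI is NI50/GI50. NI50 came from a neutral red uptake assay in C3A hepatocytes (40,000 cells/well, 24 h exposure at 37 °C, 3 h dye, OD 530 nm with 620 nm reference): the concentration reducing dye uptake by 50%. GI50 came from the 6-day luminescent H37Rv assay.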

[3] = Genotoxicity in human HepG2/C3A cells assessed as genomic DNA fragmentation at 1 to 3 uM after 24 hrs by comet assay; format: toxicity, cell-based
In short: (§1)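 Alkaline comet assay: C3A cells at 100,000/well recovered overnight, then 24 h at 37 °C, 5% CO2 with serial dilutions from DMSO stock in DMEM + 10% FCS. Cells embedded in low-melting agarose, lysed 1 h, electrophoresed 20 min at 300 mA, neutralized, gel red stained. Tail DNA as % of head + tail DNA by fluorescence microscopy; Mann–Whitney test.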

[4] = test system: Mycobacterium tuberculosis; experiment: Antimicrobial activity against Mycobacterium tuberculosis H37Rv ATCC 27294 expressing luciferase reporter gene assessed as growth inhibition at 10 uM after 6 days by luminometry relative to control; format: functional; conditions: H37Rv ATCC 27294, 144 h, read-out: GI
In short: (§2)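 Single-concentration screen of the luminescent H37Rv reporter strain in 7H9-10% FCS, inoculated at 50,000 RLU/ml, 6 days at 37 °C. Luminescence was read after n-decanal addition. Percent inhibition is versus the untreated culture, as the mean of triplicate cultures.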

[5] = test system: Mycobacterium tuberculosis; experiment: Antimicrobial activity against Mycobacterium tuberculosis H37Rv ATCC 27294 expressing luciferase reporter gene assessed as reduction in bacterial count after 6 days by luminometry; format: functional; conditions: H37Rv ATCC 27294, 144 h
In short: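 MIC by serial dilution in the 6-day luminescent H37Rv assay (7H9-10% FCS, 50,000 RLU/ml inoculum, triplicate wells, n-decanal read-out). MIC is the concentration giving at least one log10 reduction in signal versus the untreated control.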

[6] = test system: Mycobacterium tuberculosis; experiment: Antimicrobial activity against Mycobacterium tuberculosis H37Rv ATCC 27294 expressing luciferase reporter gene assessed as growth inhibition after 6 days by luminometry; format: functional; conditions: H37Rv ATCC 27294, 144 h
In short: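 Luminescent H37Rv (pSMT1, V. harveyi luciferase) was declumped by filtration, adjusted to 50,000 RLU/ml in 7H9-10% FCS, and exposed to serial compound dilutions in triplicate for 6 days at 37 °C. Light was read for 10 s after adding 1% n-decanal. GI50 is the concentration giving 50% growth reduction versus untreated culture.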

[7] = Cytotoxicity against human HepG2/C3A cells after 24 hrs by neutral red dye uptake assay; format: cell-based
[8] = test system: Mycobacterium tuberculosis; experiment: Antimicrobial activity against Mycobacterium tuberculosis H37Rv ATCC 27294 expressing luciferase reporter gene infected in mouse J774 macrophages assessed as intracellular growth inhibition at 0.5 uM after 4 days by luminometry relative to untreated control; format: functional; conditions: H37Rv ATCC 27294, J774, 96 h, read-out: GI
In short: (§3)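 J774.A1 murine macrophages were seeded at 40,000 cells/well, recovered overnight and infected with luminescent H37Rv. From 24 h post-infection, cells were treated for 4 days in DMEM with penicillin and fungizone, without gentamicin. Growth was read by luminescence after 1% n-decanal and expressed as percent inhibition versus untreated, in triplicate. Macrophage viability was checked by trypan blue.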

[9] = test system: Mycobacterium tuberculosis; experiment: Antimicrobial activity against Mycobacterium tuberculosis H37Rv ATCC 27294 expressing luciferase reporter gene assessed as growth inhibition at 1 uM after 6 days by luminometry relative to control; format: functional; conditions: H37Rv ATCC 27294, 144 h, read-out: GI; in short: as §2
[10] = test system: Mycobacterium tuberculosis; experiment: Antimicrobial activity against Mycobacterium tuberculosis H37Rv ATCC 27294 expressing luciferase reporter gene infected in mouse J774 macrophages assessed as intracellular growth inhibition at 1 uM after 4 days by luminometry relative to untreated control; format: functional; conditions: H37Rv ATCC 27294, J774, 96 h, read-out: GI; in short: as §3
[11] = test system: Mycobacterium avium subsp. paratuberculosis; experiment: Antimicrobial activity against Mycobacterium avium subsp. paratuberculosis ATCC 15769 expressing luciferase reporter gene assessed as growth inhibition after 6 days by luminometry; format: functional; conditions: ATCC 15769, 144 h
[12] = test system: Mycobacterium tuberculosis; experiment: Antimicrobial activity against Mycobacterium tuberculosis H37Rv ATCC 27294 expressing luciferase reporter gene assessed as growth inhibition at 0.1 uM after 6 days by luminometry relative to control; format: functional; conditions: H37Rv ATCC 27294, 144 h, read-out: GI; in short: as §2
[13] = test system: Mycobacterium ulcerans; experiment: Antimicrobial activity against Mycobacterium ulcerans 1615 expressing luciferase reporter gene assessed as growth inhibition after 6 days by luminometry; format: functional; conditions: Mycobacterium ulcerans, 1615, 144 h
In short: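 Luminescent M. ulcerans 1615 carrying pSMT1 luciferase plasmid, grown at 32 °C in 7H9 with 10% OADC and 0.2% glycerol. Serial dilutions from 10 mM DMSO stocks in 7H9 + 10% FCS; bacteria dosed at 50,000 RLU/ml, triplicate wells. After 6 days, light read over 10 s following 1% n-decanal in ethanol. GI50 taken at 50% growth reduction versus untreated culture.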

[14] = test system: Mycobacterium tuberculosis; experiment: Antimicrobial activity against Mycobacterium tuberculosis H37Rv ATCC 27294 expressing luciferase reporter gene infected in mouse J774 macrophages assessed as intracellular growth inhibition at 2 uM after 4 days by luminometry relative to untreated control; format: functional; conditions: H37Rv ATCC 27294, J774, 96 h, read-out: GI; in short: as §3
[15] = Genotoxicity in human HepG2/C3A cells assessed as genomic DNA fragmentation at 10 uM after 24 hrs by comet assay; format: toxicity, cell-based; in short: as §1
[16] = Antimicrobial activity against Mycobacterium avium subsp. avium ATCC 19698 expressing luciferase reporter gene assessed as growth inhibition after 6 days by luminometry; format: functional; conditions: ATCC 19698, 144 h
[17] = test system: Mycolicibacterium aurum; experiment: Antimicrobial activity against Mycobacterium aurum A+; format: functional

Row | SMILES | MIC [1] [mg/L] | selectivity ratio [2] | Activity [3] | inhibition of growth at 10 µM [4] [%] | MIC90 [5] [µM] | GI50 [6] [µM] | pIC50 [7] | inhibition of growth at 0.5 µM [8] [%] | inhibition of growth at 1 µM [9] [%] | inhibition of growth at 1 µM [10] [%] | GI50 [11] [µM] | inhibition of growth at 0.1 µM [12] [%] | GI50 [13] [µM] | inhibition of growth at 2 µM [14] [%] | Activity [15] | GI50 [16] [µM] | MIC [17] [mg/L]
1 | O=C1c2ccccc2-c2nccc3ccnc1c23 [SAMPANGINE] | 0.78 (≈ 3.36 µM) |  |  |  |  |  |  |  |  |  |  |  |  |  |  |  | 
2 | O=C1c2ccccc2-c2nccc3c2c1nc1ccccc13 [BENZOSAMPANGINE] | 0.39 (≈ 1.38 µM) |  |  |  |  |  |  |  |  |  |  |  |  |  |  |  | 
3 | COc1ccc(-c2cc3c(c(/C=C/N(C)C)n2)C(=O)c2ccccc2C3=O)cc1 |  | 92.5 | Non-toxic | 100 | 0.88 (≈ 0.338 µg/mL) | 0.36 | 4.48 | 9.3 | 100 | 26.3 | 3.06 | 42 | 7.65 | 47.1 | Non-toxic | 2.98 | 
4 | COc1ccc(-c2cc3c4c(nccc4n2)-c2ccccc2C3=O)cc1 |  | > 135 | Non-toxic | 100 | 0.92 (≈ 0.311 µg/mL) | 0.37 | < 4.30 | 10 | 99 | 38.5 | 2.54 | 81 | 8.56 | 51.5 | Toxic | 3.56 | 
5 | O=C1c2cccnc2-c2nccc3c2c1nc1ccccc13 [ASCIDIDEMIN] |  |  |  |  |  |  |  |  |  |  |  |  |  |  |  |  | 0.25 (≈ 0.882 µM)
6 | O=C1c2ccccc2-c2nccc3nc(-c4ccccc4)cc1c23 |  | 39.1 |  | 100 | 1.2 (≈ 0.37 µg/mL) | 0.55 | 4.67 | 14.6 | 95 | 32.6 | 3.21 | 67 | 10.6 | 48.2 |  | 4.22 | 
7 | Cc1ccnc2c1C(=O)c1ccccc1C2=O [CLEISTOPHOLINE] | 12.5 (≈ 56 µM) |  |  |  |  |  |  |  |  |  |  |  |  |  |  |  | 
8 | CCc1ccnc2c1C(=O)c1ccccc1C2=O | 12.5 (≈ 52.7 µM) |  |  |  |  |  |  |  |  |  |  |  |  |  |  |  | 
9 | COc1ccc(-c2cc(O)c3c(c2)C(=O)c2ccccc2C3=O)cc1 |  | 4.2 | Non-toxic | 100 | 0.92 (≈ 0.304 µg/mL) | 0.45 | 5.73 | 21.6 | 92 | 27.6 | 3.52 | 35 | 7.55 | 42.3 | Toxic | 3.01 | 
10 | CCOc1nc2c3c(ncc(Br)c3c1Br)-c1ccccc1C2=O | 25 (≈ 57.6 µM) |  |  |  |  |  |  |  |  |  |  |  |  |  |  |  | 
11 | CN(C)/C=C/c1nc(-c2ccc(F)cc2)cc2c1C(=O)c1ccccc1C2=O |  | 91 |  | 100 | 0.88 (≈ 0.328 µg/mL) | 0.41 | 4.43 | 10.2 | 92 | 27.3 | 3.23 | 35 | 7.49 | 60.5 |  | 3.65 | 
12 | CN[C@@H]1[C@H](O[C@H]2[C@H](O[C@H]3[C@H](O)[C@@H](O)[C@H](N=C(N)N)[C@@H](O)[C@@H]3N=C(N)N)O[C@@H](C)[C@]2(O)C=O)O[C@@H](CO)[C@H](O)[C@H]1O [STREPTOMYCIN] | 2 (≈ 3.44 µM) |  |  |  |  |  |  |  |  |  |  |  |  |  |  |  | 
13 | CO[C@H]1/C=C/O[C@@]2(C)Oc3c(C)c(O)c4c(O)c(c(/C=N/N5CCN(C)CC5)c(O)c4c3C2=O)NC(=O)/C(C)=C\C=C\[C@H](C)[C@H](O)[C@@H](C)[C@@H](O)[C@@H](C)[C@H](OC(C)=O)[C@@H]1C [RIFAMPIN] | 0.5 (≈ 0.608 µM) |  |  | 100 | 0.12 (≈ 0.0988 µg/mL) | 0.03 |  |  | 100 |  |  | 99 |  |  |  |  | 
14 | Cc1ccc(-c2cc3c(c(/C=C/N(C)C)n2)C(=O)c2ccccc2C3=O)cc1 |  | 40.4 |  | 100 | 1.5 (≈ 0.553 µg/mL) | 0.69 | 4.55 | 15.9 | 100 | 36.2 | 4.83 | 39 | 8.59 | 48.7 |  | 3.69 | 
